According to ChEMBL document CHEMBL5724801, “EUbOPEN Chemogenomics Library - Multiplex” (2024):
Several values for one entry are separate records, joined by “and”; a condition that tells them apart may be missing. Equal values may be shown once.

System: Fibroblast
Assay: Multiplex assay against human fibroblast
Assay type: toxicity, cell-based
Method in brief: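 Tubulin, mitochondrial-mass and membrane-permeability phenotypes are per cents of healthy-nucleus cells. Cells were gated by CellPathfinder machine learning into Hoechst high-intensity objects or normal cells, normal cells into healthy, pyknosed or fragmented nuclei, and pyknosed cells into mitotic or apoptotic. Before that, live cells stained at seeding with Hoechst33342, BioTracker Green Microtubule Cytoskeleton Dye, MitoTracker Red and Annexin V Alexa Fluor 680 were imaged on a CQ1 microscope at 37°C and 5% CO2 after compound addition.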

[1] = 12 h, 1 µM, compound concentration 1 uM
[2] = 12 h, 10 µM, compound concentration 10 uM
[3] = 24 h, 1 µM, compound concentration 1 uM
[4] = 24 h, 10 µM, compound concentration 10 uM
[5] = 48 h, 1 µM, compound concentration 1 uM
[6] = 48 h, 10 µM, compound concentration 10 uM

COc1cc(/C=C(\C#N)C(=O)Nc2nnc(C(F)(F)F)s2)ccc1OCc1ccc(C(F)(F)F)cc1C(F)(F)F
Population Healthy Nuclei (%) [1]: 58.16% and 84.16%
Population Hoechst High Intensity Objects (%) [1]: 0%
Population Membrane Permeable-Phenotype (%) [1]: 2.63% and 2.94%
Population Mitochondria Different-Phenotype (%) [1]: 3.51% and 3.53%
Population Mitotic Cells (%) [1]: 97.5% and 65%
Population Normal (%) [1]: 100%
Population Pyknosed Nuclei (%) [1]: 20.41% and 9.9%
Population Tubulin-Different-Phenotype (%) [1]: 14.04% and 8.24%
Total Cell Count [1]: 196 and 202
Population Apoptotic (%) [2]: 13.04% and 12.12%
Population Fragmented Nuclei (%) [2]: 7.14% and 5.21%
Population Healthy Nuclei (%) [2]: 67.58% and 79.15%
Population Hoechst High Intensity Objects (%) [2]: 0%
Population Membrane Permeable-Phenotype (%) [2]: 4.07% and 1.2%
Population Mitochondria Different-Phenotype (%) [2]: 8.13% and 4.79%
Population Mitotic Cells (%) [2]: 86.96% and 87.88%
Population Normal (%) [2]: 100%
Population Pyknosed Nuclei (%) [2]: 25.27% and 15.64%
Population Tubulin-Different-Phenotype (%) [2]: 7.32% and 18.56%
Total Cell Count [2]: 182 and 211
Population Apoptotic (%) [3]: 9.09% and 25%
Population Fragmented Nuclei (%) [3]: 17.05% and 6.05%
Population Healthy Nuclei (%) [3]: 67.74% and 86.51%
Population Hoechst High Intensity Objects (%) [3]: 0%
Population Membrane Permeable-Phenotype (%) [3]: 5.44% and 3.23%
Population Mitochondria Different-Phenotype (%) [3]: 4.76% and 1.61%
Population Mitotic Cells (%) [3]: 90.91% and 75%
Population Normal (%) [3]: 100%
Population Pyknosed Nuclei (%) [3]: 15.21% and 7.44%
Population Tubulin-Different-Phenotype (%) [3]: 14.97% and 9.14%
Total Cell Count [3]: 217 and 215
Population Apoptotic (%) [4]: 9.09% and 23.53%
Population Fragmented Nuclei (%) [4]: 4.46% and 6.64%
Population Healthy Nuclei (%) [4]: 79.21% and 85.31%
Population Hoechst High Intensity Objects (%) [4]: 0%
Population Membrane Permeable-Phenotype (%) [4]: 3.75% and 3.33%
Population Mitochondria Different-Phenotype (%) [4]: 7.5% and 5%
Population Mitotic Cells (%) [4]: 90.91% and 76.47%
Population Normal (%) [4]: 100%
Population Pyknosed Nuclei (%) [4]: 16.34% and 8.06%
Population Tubulin-Different-Phenotype (%) [4]: 10% and 18.89%
Total Cell Count [4]: 202 and 211
Population Apoptotic (%) [5]: 33.33% and 37.5%
Population Fragmented Nuclei (%) [5]: 14.56% and 6.01%
Population Healthy Nuclei (%) [5]: 78.54% and 90.56%
Population Hoechst High Intensity Objects (%) [5]: 0%
Population Membrane Permeable-Phenotype (%) [5]: 2.93% and 0.95%
Population Mitochondria Different-Phenotype (%) [5]: 8.29% and 2.37%
Population Mitotic Cells (%) [5]: 66.67% and 62.5%
Population Normal (%) [5]: 100%
Population Pyknosed Nuclei (%) [5]: 6.9% and 3.43%
Population Tubulin-Different-Phenotype (%) [5]: 6.83% and 10.43%
Total Cell Count [5]: 261 and 233
Population Fragmented Nuclei (%) [6]: 7.11% and 8.56%
Population Healthy Nuclei (%) [6]: 90.05% and 88.74%
Population Hoechst High Intensity Objects (%) [6]: 0%
Population Membrane Permeable-Phenotype (%) [6]: 1.05% and 2.03%
Population Mitochondria Different-Phenotype (%) [6]: 10.53% and 2.54%
Population Mitotic Cells (%) [6]: 100% and 50%
Population Normal (%) [6]: 100%
Population Pyknosed Nuclei (%) [6]: 2.84% and 2.7%
Total Cell Count [6]: 211 and 222

Nc1nccc(-c2ccn3c(N)nccc23)n1
Population Apoptotic (%) [1]: 13.51% and 18.75%
Population Healthy Nuclei (%) [1]: 61.49% and 82.11%
Population Hoechst High Intensity Objects (%) [1]: 0%
Population Membrane Permeable-Phenotype (%) [1]: 5.05% and 4.47%
Population Mitochondria Different-Phenotype (%) [1]: 4.04% and 6.7%
Population Mitotic Cells (%) [1]: 86.49% and 81.25%
Population Normal (%) [1]: 100%
Population Pyknosed Nuclei (%) [1]: 22.98% and 14.68%
Population Tubulin-Different-Phenotype (%) [1]: 7.07% and 20.11%
Total Cell Count [1]: 161 and 218
Population Apoptotic (%) [2]: 10.71% and 9.09%
Population Fragmented Nuclei (%) [2]: 8.62% and 3.03%
Population Healthy Nuclei (%) [2]: 75.29% and 82.68%
Population Hoechst High Intensity Objects (%) [2]: 0%
Population Membrane Permeable-Phenotype (%) [2]: 8.4% and 3.14%
Population Mitochondria Different-Phenotype (%) [2]: 6.87% and 7.33%
Population Mitotic Cells (%) [2]: 89.29% and 90.91%
Population Normal (%) [2]: 100%
Population Pyknosed Nuclei (%) [2]: 16.09% and 14.29%
Population Tubulin-Different-Phenotype (%) [2]: 9.16% and 16.75%
Total Cell Count [2]: 174 and 231
Population Apoptotic (%) [3]: 15.56% and 14.81%
Population Fragmented Nuclei (%) [3]: 8.38% and 5.44%
Population Healthy Nuclei (%) [3]: 68.06% and 83.26%
Population Hoechst High Intensity Objects (%) [3]: 0%
Population Membrane Permeable-Phenotype (%) [3]: 0.77% and 2.51%
Population Mitochondria Different-Phenotype (%) [3]: 2.31% and 2.51%
Population Mitotic Cells (%) [3]: 84.44% and 85.19%
Population Normal (%) [3]: 100%
Population Pyknosed Nuclei (%) [3]: 23.56% and 11.3%
Population Tubulin-Different-Phenotype (%) [3]: 13.08% and 16.58%
Total Cell Count [3]: 191 and 239
Population Apoptotic (%) [4]: 6.98% and 4.35%
Population Fragmented Nuclei (%) [4]: 9.95% and 3.5%
Population Healthy Nuclei (%) [4]: 69.67% and 87.55%
Population Hoechst High Intensity Objects (%) [4]: 0%
Population Membrane Permeable-Phenotype (%) [4]: 4.76% and 5.33%
Population Mitochondria Different-Phenotype (%) [4]: 5.44% and 2.22%
Population Mitotic Cells (%) [4]: 93.02% and 95.65%
Population Normal (%) [4]: 100%
Population Pyknosed Nuclei (%) [4]: 20.38% and 8.95%
Population Tubulin-Different-Phenotype (%) [4]: 16.33% and 21.33%
Total Cell Count [4]: 211 and 257
Population Apoptotic (%) [5]: 22.73% and 26.09%
Population Fragmented Nuclei (%) [5]: 8.37% and 5.8%
Population Healthy Nuclei (%) [5]: 81.4% and 83.93%
Population Hoechst High Intensity Objects (%) [5]: 0%
Population Membrane Permeable-Phenotype (%) [5]: 1.14% and 3.72%
Population Mitochondria Different-Phenotype (%) [5]: 9.71% and 2.66%
Population Mitotic Cells (%) [5]: 77.27% and 73.91%
Population Normal (%) [5]: 100%
Population Pyknosed Nuclei (%) [5]: 10.23% and 10.27%
Total Cell Count [5]: 215 and 224
Population Apoptotic (%) [6]: 23.53% and 19.05%
Population Fragmented Nuclei (%) [6]: 6.48% and 4.4%
Population Healthy Nuclei (%) [6]: 86.64% and 87.2%
Population Hoechst High Intensity Objects (%) [6]: 0%
Population Membrane Permeable-Phenotype (%) [6]: 1.87% and 1.83%
Population Mitotic Cells (%) [6]: 76.47% and 80.95%
Population Normal (%) [6]: 100%
Population Pyknosed Nuclei (%) [6]: 6.88% and 8.4%
Total Cell Count [6]: 247 and 250
